Assay results taken from ChEMBL document CHEMBL1764953, “Discovery of orally active carboxylic acid derivatives of 2-phenyl-5-trifluoromethyloxazole-4-carboxamide as potent diacylglycerol acyltransferase-1 inhibitors for the potential treatment of obesity and diabetes” (J Med Chem, 2011).
Calls of active or inactive are those of the source. No cut-off for these calls is given here.

How the values were obtained:
Cytochrome P450 2D6 = Cytochrome P450 2D6 (Homo sapiens, UniProt P10635); assay: Inhibition of CYP2D6; assay type: ADME
Cytochrome P450 2D6, sequence (P10635 whole entry): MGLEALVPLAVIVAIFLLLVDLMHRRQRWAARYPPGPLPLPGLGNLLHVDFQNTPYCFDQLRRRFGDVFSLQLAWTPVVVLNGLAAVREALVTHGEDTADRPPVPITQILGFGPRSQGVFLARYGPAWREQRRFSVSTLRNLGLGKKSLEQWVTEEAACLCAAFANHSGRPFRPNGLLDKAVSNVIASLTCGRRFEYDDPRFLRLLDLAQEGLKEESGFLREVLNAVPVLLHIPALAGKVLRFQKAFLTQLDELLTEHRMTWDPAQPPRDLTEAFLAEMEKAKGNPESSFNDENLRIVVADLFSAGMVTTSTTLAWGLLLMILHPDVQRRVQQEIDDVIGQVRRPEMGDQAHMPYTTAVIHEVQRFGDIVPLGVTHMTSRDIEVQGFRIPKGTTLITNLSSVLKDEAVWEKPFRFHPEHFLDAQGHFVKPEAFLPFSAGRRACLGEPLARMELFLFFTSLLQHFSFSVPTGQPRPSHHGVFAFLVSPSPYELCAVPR

[1] = Clearance in Beagle dog at 5 mg/kg, iv; assay type: ADME, organism-based, Canis lupus familiaris; set-up: dose 5 mg/kg, route intravenous; details: in vivo
How it was run: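 Plasma levels by protein precipitation with acetonitrile and LC-MS/MS (linear range 5.0–5000 ng/mL); noncompartmental analysis; mean of n = 3.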

Rattus norvegicus [2] = assay: Antiobesity activity in diet-induced obese rat assessed as decrease in food intake at 1 mg/kg, po administered once daily for 3 weeks; assay type: functional; set-up: scale not given: the % may be the effect or the level left
How it was run: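 Male DIO rats, 19 weeks old, on high fat diet for 12 weeks, dosed po once daily with Klucel (hydroxypropyl cellulose) suspension for 22 days; 10 rats per group. Body weight followed throughout; daily food intake recorded on days 1–3, 8, 9, 15 and 16, values averaged per group.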

[3] = Cmax in Beagle dog at 10 mg/kg, po by LC-MS/MS; assay type: ADME, organism-based, Canis lupus familiaris; set-up: dose 10 mg/kg, route oral; details: in vivo
How it was run: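 Plasma extracted by acetonitrile precipitation and quantified by LC-MS/MS (5.0–5000 ng/mL); noncompartmental PK; bioavailability relative to 5 mg/kg iv; mean of n = 3.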

Rattus norvegicus [4] = assay: Antidiabetic activity in diet-induced obese Sprague-Dawley rat assessed as effect on insulin level at 3 mg/kg, po administered once daily for 3 weeks measured after 30 mins by OGTT; assay type: functional, organism-based; set-up: dose 3 mg/kg
How it was run: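 DIO rats (n = 10/group) on high fat diet, dosed po once daily in Klucel suspension for 3 weeks. On day 21 an oral glucose challenge of 2 g/kg was given, and plasma insulin was measured at the 30 min time point.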

[5] = Inhibition of P-glycoprotein
Rattus norvegicus [6] = assay: Antidiabetic activity in diet-induced obese Sprague-Dawley rat assessed as decrease in glucose excursion at 1 mg/kg, po administered once daily for 3 weeks by OGTT; assay type: functional, organism-based; set-up: dose 1 mg/kg
How it was run: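 Male Sprague-Dawley DIO rats (n = 10/group), 550–650 g, reverse light/dark cycle, high fat diet from 7 weeks of age; dosed po once daily in Klucel suspension.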

IC50 (Cytochrome P450 2D6): > 50 µM | clearance [1]: 1.3 mL/min/kg | Cmax [3]: 4.7 µM | inhibition [5]: inactive
Structure (SMILES): O=C(Nc1ccc(C2CCN(C(=O)[C@H]3CC[C@H](C(=O)O)CC3)CC2)cc1)c1nc(-c2ccccc2)oc1C(F)(F)F
Activity (Rattus norvegicus [2]): 19% | Activity (Rattus norvegicus [4]): inactive | Activity (Rattus norvegicus [6]): Active
